Assay results reported in ChEMBL document CHEMBL4334471, “Discovery of 1,8-disubstituted-[1,2,3]triazolo[4,5-c]quinoline derivatives as a new class of Hippo signaling pathway inhibitors” (Bioorg Med Chem Lett, 2019).

Assays:
[1] = biological target: Serine/threonine-protein kinase PAK 6 (Homo sapiens) (UniProt Q9NQU5); experiment: Inhibition of recombinant human PAK6 (382 to end residues) assessed as residual activity at 10 uM using RRRLSFAEPG as substrate measured after 40 mins in presence of [gamma33P]ATP by scintillation counting based radiometry assay relative to control
[2] = biological target: Dual specificity protein kinase CLK4 (Homo sapiens) (UniProt Q9HAZ1); experiment: Inhibition of recombinant human CLK4 (128 to end residues) assessed as residual activity at 10 uM using YRRAAVPPSPSLSRHSSPHQS(p)EDEEE as substrate incubated 40 mins in presence of [gamma-33ATP] by scintillation counting based radiometry assay relative to control
Sequence of Dual specificity protein kinase CLK4 (Homo sapiens) (Q9HAZ1 whole entry, looked up): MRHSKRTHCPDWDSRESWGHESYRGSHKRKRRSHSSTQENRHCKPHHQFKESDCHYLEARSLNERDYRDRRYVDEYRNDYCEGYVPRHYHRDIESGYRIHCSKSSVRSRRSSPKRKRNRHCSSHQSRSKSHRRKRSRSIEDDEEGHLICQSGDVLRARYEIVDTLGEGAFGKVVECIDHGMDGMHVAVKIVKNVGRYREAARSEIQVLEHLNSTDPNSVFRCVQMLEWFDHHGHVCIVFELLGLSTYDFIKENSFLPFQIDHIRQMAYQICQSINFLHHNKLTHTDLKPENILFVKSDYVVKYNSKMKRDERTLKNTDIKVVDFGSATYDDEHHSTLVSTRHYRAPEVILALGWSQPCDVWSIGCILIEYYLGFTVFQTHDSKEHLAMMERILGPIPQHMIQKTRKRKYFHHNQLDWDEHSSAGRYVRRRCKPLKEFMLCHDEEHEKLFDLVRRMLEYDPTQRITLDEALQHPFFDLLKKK

[3] = tested on: Tyrosine-protein kinase ABL1 (Homo sapiens), P00519 [M351T]; experiment: Inhibition of human ABL1 M351T mutant (27 to end residues) assessed as residual activity at 10 uM using EAIYAAPFAKKK as substrate incubated for 40 mins in presence of [gamma-33ATP] by scintillation counting based radiometry assay relative to control
[4] = biological target: cAMP-dependent protein kinase catalytic subunit alpha (Homo sapiens) (UniProt P17612); experiment: Inhibition of recombinant human PKA assessed as residual activity at 10 uM relative to control
[5] = biological target: Serine/threonine-protein kinase MRCK gamma (Homo sapiens) (UniProt Q6DT37); experiment: Inhibition of recombinant human MRCKgamma assessed as residual activity at 10 uM using KKRNRTLTV as substrate incubated for 40 mins in presence of [gamma-33ATP by scintillation counting based radiometry assay relative to control
[6] = species: Homo sapiens; experiment: Inhibition of recombinant human full length PI3K p120gamma R459Q mutant assessed as residual activity at 10 uM using phosphatidylinositol-4, 5-bisphosphate as substrate incubated for 40 mins in presence of [gamma33P]ATP by scintillation counting based radiometry assay relative to control
[7] = biological target: Mitogen-activated protein kinase kinase kinase 7 (Homo sapiens) (UniProt O43318); experiment: Inhibition of recombinant human TAK1 (1 to 303 residues) assessed as residual activity at 10 uM using casein as substrate incubated for 40 mins in presence of [gamma33P]ATP by scintillation counting based radiometry assay relative to control
[8] = tested on: Angiopoietin-1 receptor (Homo sapiens), Q02763 [Q939H,Q940H,R849W]; experiment: Inhibition of recombinant human TIE2 Q939H/Q940H/R849W mutant (771 to end residues) assessed as residual activity at 10 uM using EFPIYDFLPAKKK as substrate incubated for 40 mins in presence of [gamma33P]ATP by scintillation counting based radiometry assay relative to control
Sequence of Angiopoietin-1 receptor (Homo sapiens), Q02763 [Q939H,Q940H,R849W] (Q02763 whole entry R849W/Q939H/Q940H): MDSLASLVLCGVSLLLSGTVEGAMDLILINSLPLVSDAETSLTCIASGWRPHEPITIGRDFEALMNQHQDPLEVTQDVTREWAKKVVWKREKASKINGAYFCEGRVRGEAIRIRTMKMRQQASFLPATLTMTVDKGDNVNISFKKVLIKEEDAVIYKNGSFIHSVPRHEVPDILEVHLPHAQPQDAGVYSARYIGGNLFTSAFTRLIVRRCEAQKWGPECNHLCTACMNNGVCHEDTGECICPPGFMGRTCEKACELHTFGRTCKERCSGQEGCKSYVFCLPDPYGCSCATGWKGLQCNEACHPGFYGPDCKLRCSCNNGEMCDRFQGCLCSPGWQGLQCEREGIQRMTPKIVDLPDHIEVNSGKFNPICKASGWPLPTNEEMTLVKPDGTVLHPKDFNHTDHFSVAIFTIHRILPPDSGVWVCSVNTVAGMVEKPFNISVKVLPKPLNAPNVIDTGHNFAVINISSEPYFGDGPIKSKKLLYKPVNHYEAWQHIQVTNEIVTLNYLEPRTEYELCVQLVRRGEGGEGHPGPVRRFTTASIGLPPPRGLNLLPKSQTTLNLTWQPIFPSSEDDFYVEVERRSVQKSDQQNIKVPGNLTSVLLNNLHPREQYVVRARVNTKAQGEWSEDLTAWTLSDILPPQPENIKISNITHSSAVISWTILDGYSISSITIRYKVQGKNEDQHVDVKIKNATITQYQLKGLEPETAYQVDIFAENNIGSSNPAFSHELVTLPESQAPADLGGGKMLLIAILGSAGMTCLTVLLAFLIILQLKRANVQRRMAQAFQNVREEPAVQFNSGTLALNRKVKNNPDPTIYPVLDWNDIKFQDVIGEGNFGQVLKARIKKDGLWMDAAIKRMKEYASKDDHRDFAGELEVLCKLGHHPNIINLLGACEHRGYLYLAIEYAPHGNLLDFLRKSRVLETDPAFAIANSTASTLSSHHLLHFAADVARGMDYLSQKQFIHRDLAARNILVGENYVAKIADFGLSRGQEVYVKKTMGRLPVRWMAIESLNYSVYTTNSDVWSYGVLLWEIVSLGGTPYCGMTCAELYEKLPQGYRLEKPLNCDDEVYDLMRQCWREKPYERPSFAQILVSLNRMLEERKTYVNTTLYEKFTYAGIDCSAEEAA

[9] = biological target: Aurora kinase B (Homo sapiens) (UniProt Q96GD4); experiment: Inhibition of recombinant full length human Aurora B assessed as residual activity at 10 uM using AKRRRLSSLRA as substrate incubated for 40 mins in presence of [gamma-33ATP] by scintillation counting based radiometry assay relative to control
Sequence of Aurora kinase B (Homo sapiens) (Q96GD4 whole entry): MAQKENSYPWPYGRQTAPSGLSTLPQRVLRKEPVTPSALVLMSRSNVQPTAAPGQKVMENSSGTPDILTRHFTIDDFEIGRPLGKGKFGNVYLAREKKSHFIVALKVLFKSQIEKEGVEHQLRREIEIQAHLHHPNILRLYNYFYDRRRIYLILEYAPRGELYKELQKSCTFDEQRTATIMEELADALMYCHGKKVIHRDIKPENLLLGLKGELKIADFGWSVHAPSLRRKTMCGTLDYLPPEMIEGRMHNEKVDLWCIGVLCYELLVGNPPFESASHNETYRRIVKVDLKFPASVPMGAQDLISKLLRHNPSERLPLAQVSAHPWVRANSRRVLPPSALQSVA

[10] = biological target: Mitogen-activated protein kinase 12 (Homo sapiens) (UniProt P53778); experiment: Inhibition of recombinant human full length SAPK3 assessed as residual activity at 10 uM using myelin basic protein as substrate incubated for 40 mins in presence of [gamma33P]ATP by scintillation counting based radiometry assay relative to control
Sequence of Mitogen-activated protein kinase 12 (Homo sapiens) (P53778 whole entry, the tested form may be a part): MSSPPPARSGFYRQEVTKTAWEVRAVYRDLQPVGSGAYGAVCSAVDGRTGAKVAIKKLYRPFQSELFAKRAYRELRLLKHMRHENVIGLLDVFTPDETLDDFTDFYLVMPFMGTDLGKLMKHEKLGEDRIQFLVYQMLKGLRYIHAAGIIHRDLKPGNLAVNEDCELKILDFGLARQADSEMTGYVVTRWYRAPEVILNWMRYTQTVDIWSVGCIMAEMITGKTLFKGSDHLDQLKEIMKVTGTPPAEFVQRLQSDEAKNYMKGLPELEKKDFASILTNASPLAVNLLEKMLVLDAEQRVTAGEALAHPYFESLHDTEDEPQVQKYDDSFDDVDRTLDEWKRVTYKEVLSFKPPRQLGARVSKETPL

[11] = biological target: Ephrin type-A receptor 8 (Homo sapiens) (UniProt P29322); experiment: Inhibition of recombinant human EphA8 (615 to 911 residues) assessed as residual activity at 10 uM using KTFCGTPEYLAPEVRREPRILSEEEQEMFRDFDYIADWC as substrate at 40 mins in presence of [gamma-33ATP] by scintillation counting based radiometry assay relative to control
[12] = biological target: Serine/threonine-protein kinase TAO2 (Homo sapiens) (UniProt Q9UL54); experiment: Inhibition of recombinant human TAO2 (1 to 320 residues) assessed as residual activity at 10 uM using myelin basic protein as substrate incubated for 40 mins in presence of [gamma33P]ATP by scintillation counting based radiometry assay relative to control
[13] = biological target: Homeodomain-interacting protein kinase 4 (Homo sapiens) (UniProt Q8NE63); experiment: Inhibition of human HIPK4 assessed as residual activity at 10 uM using RRRFRPASPLRGPPK as substrate after 40 mins by [gamma-33ATP] radiometric assay relative to control
[14] = biological target: Protein kinase C beta type (Homo sapiens) (UniProt P05771); experiment: Inhibition of recombinant human PKCbeta2 (2 to end residues) assessed as residual activity at 10 uM using histone H1 as substrate incubated for 40 mins in presence of [gamma33P]ATP by scintillation counting based radiometry assay relative to control
[15] = biological target: Serine/threonine-protein kinase PAK 1 (Homo sapiens) (UniProt Q13153); experiment: Inhibition of recombinant human PAK1 (150 to end residues) assessed as residual activity at 10 uM using RRRLSFAEPG as substrate measured after 40 mins in presence of [gamma33P]ATP by scintillation counting based radiometry assay relative to control
[16] = biological target: Protein kinase C theta type (Homo sapiens) (UniProt Q04759); experiment: Inhibition of recombinant full length human PKCtheta assessed as residual activity at 10 uM using histone H1 as substrate incubated for 40 mins in presence of [gamma33P]ATP by scintillation counting based radiometry assay relative to control
Sequence of Protein kinase C theta type (Homo sapiens) (Q04759 whole entry, looked up): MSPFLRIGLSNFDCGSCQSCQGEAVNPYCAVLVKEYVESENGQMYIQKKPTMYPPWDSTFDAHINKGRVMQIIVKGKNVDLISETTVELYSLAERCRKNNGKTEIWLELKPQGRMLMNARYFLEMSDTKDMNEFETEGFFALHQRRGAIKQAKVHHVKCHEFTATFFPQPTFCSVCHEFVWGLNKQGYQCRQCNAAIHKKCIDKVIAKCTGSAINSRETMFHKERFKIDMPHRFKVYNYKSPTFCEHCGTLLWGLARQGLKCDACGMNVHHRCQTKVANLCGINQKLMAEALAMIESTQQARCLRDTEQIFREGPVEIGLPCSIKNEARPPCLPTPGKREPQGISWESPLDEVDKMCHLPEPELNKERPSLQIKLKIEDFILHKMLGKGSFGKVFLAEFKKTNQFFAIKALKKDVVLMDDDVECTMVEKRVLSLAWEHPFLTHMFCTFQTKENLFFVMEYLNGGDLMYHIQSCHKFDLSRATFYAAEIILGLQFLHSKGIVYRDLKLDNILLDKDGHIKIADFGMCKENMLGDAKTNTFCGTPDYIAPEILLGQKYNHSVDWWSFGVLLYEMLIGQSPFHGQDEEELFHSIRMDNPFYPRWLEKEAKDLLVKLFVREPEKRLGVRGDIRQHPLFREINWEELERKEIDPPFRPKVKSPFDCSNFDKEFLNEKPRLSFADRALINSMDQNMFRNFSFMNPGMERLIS

[17] = tested on: A549; experiment: Inhibition of hippo signalling protein in human A549 cells cotransfected with CTGF promoter-driven firefly luciferase and CMV promoter-driven renilla luciferase gene incubated for 24 hrs by dual-luciferase gene assay; type: cell-based
Procedure, shortened: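 Dual-luciferase reporter read-out in A549-CTGF cells after 24 h culture with compound. Firefly luciferase is expressed relative to DMSO-treated cells, set as 1. Screening used 10 µM. Values are mean ± SEM of three independent experiments.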

[18] = biological target: Serine/threonine-protein kinase Chk1 (Homo sapiens) (UniProt O14757); experiment: Inhibition of recombinant full length human CHK1 assessed as residual activity at 10 uM using KKKVSRSGLYRSPSMPENLNRPR as substrate incubated for 40 mins in presence of [gamma-33ATP] by scintillation counting based radiometry assay relative to control
[19] = biological target: MAP kinase-interacting serine/threonine-protein kinase 2 (Homo sapiens) (UniProt Q9HBH9); experiment: Inhibition of recombinant human MNK2 assessed as residual activity at 10 uM using myelin basic protein as substrate incubated for 40 mins in presence of [gamma-33ATP by scintillation counting based radiometry assay relative to control
[20] = biological target: Mitogen-activated protein kinase kinase kinase kinase 4 (Homo sapiens) (UniProt O95819); experiment: Inhibition of recombinant human MAP4K4 (1 to 328 residues) assessed as residual activity at 10 uM using RLGRDKYKTLRQI as substrate incubated for 40 mins in presence of [gamma-33ATP by scintillation counting based radiometry assay relative to control
Sequence of Mitogen-activated protein kinase kinase kinase kinase 4 (Homo sapiens) (O95819 2-1239 limits assumed): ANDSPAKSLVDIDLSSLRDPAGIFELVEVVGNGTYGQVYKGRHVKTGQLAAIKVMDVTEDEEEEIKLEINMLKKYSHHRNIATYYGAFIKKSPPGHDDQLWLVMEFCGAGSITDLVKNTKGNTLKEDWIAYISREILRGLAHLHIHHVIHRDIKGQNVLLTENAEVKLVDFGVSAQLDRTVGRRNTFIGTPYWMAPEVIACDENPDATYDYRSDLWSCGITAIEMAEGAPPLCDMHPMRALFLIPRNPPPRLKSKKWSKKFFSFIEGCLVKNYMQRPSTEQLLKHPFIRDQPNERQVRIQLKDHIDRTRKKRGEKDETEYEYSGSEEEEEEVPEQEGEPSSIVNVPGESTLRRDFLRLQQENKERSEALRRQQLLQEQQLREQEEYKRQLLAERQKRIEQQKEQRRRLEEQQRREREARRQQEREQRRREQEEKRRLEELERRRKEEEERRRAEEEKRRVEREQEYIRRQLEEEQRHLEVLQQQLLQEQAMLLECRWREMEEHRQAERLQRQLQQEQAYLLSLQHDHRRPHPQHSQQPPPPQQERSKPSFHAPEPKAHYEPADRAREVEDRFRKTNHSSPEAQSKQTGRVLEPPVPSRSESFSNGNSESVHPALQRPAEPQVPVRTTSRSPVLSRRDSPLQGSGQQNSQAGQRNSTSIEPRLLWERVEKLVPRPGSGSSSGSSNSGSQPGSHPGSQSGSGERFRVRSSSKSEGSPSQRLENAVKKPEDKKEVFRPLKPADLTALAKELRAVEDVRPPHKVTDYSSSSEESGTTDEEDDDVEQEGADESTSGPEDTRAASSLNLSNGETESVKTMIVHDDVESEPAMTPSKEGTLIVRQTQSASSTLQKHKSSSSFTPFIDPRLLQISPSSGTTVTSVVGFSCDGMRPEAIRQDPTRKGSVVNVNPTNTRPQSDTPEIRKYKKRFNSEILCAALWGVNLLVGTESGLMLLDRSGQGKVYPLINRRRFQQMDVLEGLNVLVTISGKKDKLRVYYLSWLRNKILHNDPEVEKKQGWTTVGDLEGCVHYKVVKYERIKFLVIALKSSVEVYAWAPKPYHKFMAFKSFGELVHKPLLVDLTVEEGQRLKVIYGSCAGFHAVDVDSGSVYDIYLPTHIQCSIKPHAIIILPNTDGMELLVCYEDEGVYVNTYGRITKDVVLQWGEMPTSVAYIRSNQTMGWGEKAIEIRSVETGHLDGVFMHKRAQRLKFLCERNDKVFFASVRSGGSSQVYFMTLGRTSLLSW

[21] = biological target: Testis-specific serine/threonine-protein kinase 1 (Homo sapiens) (UniProt Q9BXA7); experiment: Inhibition of recombinant full-length human TSSK1 assessed as residual activity at 10 uM using KKKVSRSGLYRSPSMPENLNRPR as substrate incubated for 40 mins in presence of [gamma33P]ATP by scintillation counting based radiometry assay relative to control
Sequence of Testis-specific serine/threonine-protein kinase 1 (Homo sapiens) (Q9BXA7 whole entry): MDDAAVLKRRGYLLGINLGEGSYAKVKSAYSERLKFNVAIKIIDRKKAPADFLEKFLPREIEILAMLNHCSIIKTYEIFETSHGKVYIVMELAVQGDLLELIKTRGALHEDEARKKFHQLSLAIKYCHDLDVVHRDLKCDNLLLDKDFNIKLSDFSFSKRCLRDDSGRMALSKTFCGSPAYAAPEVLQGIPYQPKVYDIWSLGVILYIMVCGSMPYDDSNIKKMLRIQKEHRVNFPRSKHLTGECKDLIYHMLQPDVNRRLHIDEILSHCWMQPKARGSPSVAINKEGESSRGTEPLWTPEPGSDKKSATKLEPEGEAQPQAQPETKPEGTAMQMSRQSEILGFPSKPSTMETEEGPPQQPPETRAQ

C[C@@H](c1ccccc1)n1nnc2cnc3ccc(-c4cnc5[nH]ccc5c4)cc3c21
Activity [1]: 74%
Activity [2]: 46%
Activity [3]: 3%
Activity [4]: 82%
Activity [5]: 67%
Activity [6]: 16%
Activity [7]: 91%
Activity [8]: 103%
Activity [9]: 34%
Activity [10]: 91%
Activity [11]: 73%
Activity [12]: 85%
Activity [13]: 57%
Activity [14]: 93%
Activity [15]: 92%
Activity [16]: 70%
inhibition [17]: Dose-dependent effect
Activity [18]: 140%
Activity [19]: 84%
Activity [20]: 34%
Activity [21]: 74%
